The values that follow come from ChEMBL document CHEMBL4354828, “Discovery of Taniborbactam (VNRX-5133): A Broad-Spectrum Serine- and Metallo-β-lactamase Inhibitor for Carbapenem-Resistant Bacterial Infections” (J Med Chem, 2020).

One data set concerns the target Neutrophil elastase (Homo sapiens, UniProt P08246). Nature of the data set: Inhibition of human neutrophil elastase 2 at 100 uM.
Data set [1] relates to Escherichia coli. The data set can be described thus: Antibacterial activity against Escherichia coli UNT057-1 expressing CTX-M-15 infected in C3H/Hej mouse assessed as log reduction in viable bacterial counts in kidney at 8 mg/kg, sc bid co-treated with 16 mg/kg of cefepime and measured after 7 days (reference value: 7.25 +/- 0.16). Type of data set: functional.
In data set [2] the test system is Enterobacter cloacae. The data set can be described thus: Effect on growth of Enterobacter cloacae 144200 expressing p99 AmpC after 16 to 20 hrs by CLSI-based microbroth dilution method. Conditions: in vivo; call rule not given here. It counts as organism-based. On the technique in general: In broth dilution the organism is exposed to a series of concentrations in liquid medium.
The target of a further data set is Stromelysin-1 (Homo sapiens, UniProt P08254). Nature of the data set: Inhibition of human MMP3 at 100 uM.
In the next data set the test system is Staphylococcus aureus. Nature of the data set: Effect on growth of wild type Staphylococcus aureus ATCC 29213 after 16 to 20 hrs by CLSI-based microbroth dilution method. Type of data set: organism-based.
Data set [3] has as its system Klebsiella pneumoniae. Nature of the data set: Antibacterial activity against Klebsiella pneumoniae UNT-065-1 expressing CTX-M14 infected in CD1 mouse assessed as log reduction in viable bacterial count in lung at 16 mg/kg, sc administered as single dose co-treated with 32 mg/kg cefepime and measured after 24 hrs post infection (reference value: 9.27 +/- 0.21). Type of data set: functional.

Data set [4] has as its system Klebsiella pneumoniae. Nature of the data set: Inhibition of OXA-48 in Klebsiella pneumoniae assessed as meropenem antibacterial activity at 4 ug/ml after 16 to 20 hrs by CLSI-based microbroth dilution method (Rvb >= […] ug/ml).
The target of another data set is Chymotrypsin (Homo sapiens, UniProt Q99895+P17538+P40313+Q6GPI1). The data set can be described thus: Inhibition of human chymotrypsin at 100 uM. Type of data set: protein assay.
Data set [5] relates to Klebsiella pneumoniae. Nature of the data set: Inhibition of VIM-27/CTX-M-15/SHV-11/OXA-1 in Klebsiella pneumoniae CDC-0040 assessed as cefepime antibacterial activity at 8 ug/ml after 16 to 20 hrs by CLSI-based microbroth dilution method.
Data set [6] deals with Escherichia coli. The data set can be described thus: Inhibition of NDM-1/CMY-6/OXA-1 in Escherichia coli CDC-0055 assessed as cefepime antibacterial activity at 8 ug/ml after 16 to 20 hrs by CLSI-based microbroth dilution method. Put shortly:
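MDR β-lactamase-producing Gram-negative clinical isolates. […] MIC was reported as the inhibitor concentration that restores the partner's antibacterial activity.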

The target of another data set is Cytochrome P450 2D6 (Homo sapiens, UniProt P10635). The data set can be described thus: Inhibition of human CYP2D6 at 100 uM. Type of data set: ADME.
Data set [7] concerns Klebsiella pneumoniae. The data set can be described thus: Inhibition of TEM/CTX-M/SHV/KPC in Klebsiella pneumoniae 964-2 assessed as cefepime antibacterial activity at 4 ug/ml after 16 to 20 hrs by CLSI-based microbroth dilution method (Rvb > […] ug/ml).
Data set [8] relates to Klebsiella pneumoniae. Nature of the data set: Inhibition of OXA-232/OXA-9/TEM-1A/CTX-M-15/OXA-1 in Klebsiella pneumoniae CDC-0066 assessed as cefepime antibacterial activity at 8 ug/ml after 16 to 20 hrs by CLSI-based microbroth dilution method (Rvb > […] ug/ml).
Data set [9] can be described thus: Inhibition of bacterial SHV-5 using cefotaxime as substrate preincubated for 15 mins followed by susbtrate addition and measured after 10 mins by spectrophotometric method. Also noted: species or system Bacteria.
Data set [10] concerns Enterobacter cloacae. Nature of the data set: Inhibition of TEM/CTX-M/SHV/Cephalosporinase in Enterobacter cloacae CH23 assessed as cefepime antibacterial activity at 4 ug/ml after 16 to 20 hrs by CLSI-based microbroth dilution method (Rvb > […] ug/ml).
The next data set has as its target Coagulation factor X (Homo sapiens, UniProt P00742). The data set can be described thus: Inhibition of human factor Xa at 100 uM.
In data set [11] the test system is Pseudomonas aeruginosa. The data set can be described thus: Inhibition of KPC-2/PDC-42 in Pseudomonas aeruginosa CDC-0356 assessed as cefepime antibacterial activity at 8 ug/ml after 16 to 20 hrs by CLSI-based microbroth dilution method (Rvb > […] ug/ml).
Data set [12] can be described thus: Cytotoxicity against human Proximal tubule epithelial cells up to 1000 ug/ml relative to control. Type of data set: cell-based.
Data set [13] relates to Klebsiella pneumoniae. Nature of the data set: Effect on growth of Klebsiella pneumoniae 11978 expressing OXA-48 after 16 to 20 hrs by CLSI-based microbroth dilution method. It counts as organism-based. To be noted: in vivo.
Data set [14] relates to Klebsiella pneumoniae ATCC BAA-1705. Nature of the data set: Inhibition of KPC-2 in Klebsiella pneumoniae ATCC BAA 1705 assessed as meropenem antibacterial activity at 4 ug/ml after 16 to 20 hrs by CLSI-based microbroth dilution method (reference value: […] ug/ml).
Data set [15] relates to Klebsiella pneumoniae. Nature of the data set: Effect on growth of wild type Klebsiella pneumoniae CI 09 after 16 to 20 hrs by CLSI-based microbroth dilution method. Type of data set: organism-based.
The nature of data set [16]: AUC (infinity) in mouse at 10 mg/kg, iv after 1 to 6 hrs by LC-MS/MS analysis. Type of data set: ADME, organism-based. Also noted: dose 10 mg/kg, time infinity, route intravenous. Conditions: in vivo.
In data set [17] the test system is Pseudomonas aeruginosa. The data set can be described thus: Inhibition of KPC-2/PDC-42 in Pseudomonas aeruginosa CDC-0356 assessed as meropenem antibacterial activity at 4 ug/ml after 16 to 20 hrs by CLSI-based microbroth dilution method (reference value: […] ug/ml).
Data set [18] can be described thus: Cytotoxicity against human MRC5 cells assessed as growth inhibition at 256 ug/ml relative to control. It counts as cell-based. To be noted: read-out: Activity.
Data set [19] in a line: Inhibition of bacterial KPC-2 using imipenem as substrate preincubated for 15 mins followed by susbtrate addition and measured after 10 mins by spectrophotometric method. Also noted: species or system Bacteria.
Data set [20] concerns Klebsiella pneumoniae. The data set can be described thus: Inhibition of KPC-2/SHV12/TEM-1 in Klebsiella pneumoniae CDC-0361 assessed as cefepime antibacterial activity at 8 ug/ml after 16 to 20 hrs by CLSI-based microbroth dilution method (reference value: […] ug/ml).
For data set [21], the system named is Pseudomonas aeruginosa. Nature of the data set: Inhibition of KPC-2/PDC-42 in Pseudomonas aeruginosa CDC-0356 assessed as piperacillin antibacterial activity at 16 ug/ml after 16 to 20 hrs by CLSI-based microbroth dilution method (Rvb > […] ug/ml).
Data set [22] deals with Pseudomonas aeruginosa. The data set can be described thus: Inhibition of VIM in Pseudomonas aeruginosa CDC-0457 assessed as piperacillin antibacterial activity at 16 ug/ml after 16 to 20 hrs by CLSI-based microbroth dilution method.
A short description of data set [23]: Inhibition of bacterial OXA-1 using nitrocefin as substrate preincubated for 15 mins followed by susbtrate addition and measured after 10 mins by spectrophotometric method. Also noted: species or system Bacteria.
Data set [24] in a line: Inhibition of bacterial OXA-48 using nitrocefin as substrate preincubated for 15 mins followed by susbtrate addition and measured after 10 mins by spectrophotometric method. Set-up: species or system Bacteria.
Data set [25] relates to Klebsiella pneumoniae. The data set can be described thus: Effect on growth of Klebsiella pneumoniae UMM expressing SHV5/KPC-2/TEM-1 after 16 to 20 hrs by CLSI-based microbroth dilution method. It counts as organism-based. To be noted: in vivo.
For the next data set, the target named is Trypsin (Homo sapiens, UniProt P07477+P07478+P35030). Nature of the data set: Inhibition of human trypsin at 100 uM. It counts as protein assay.
The subject of data set [26] is Escherichia coli. Nature of the data set: Inhibition of TEM/CTX-M/SHV/Cephalosporinase in Escherichia coli EC1552 assessed as cefepime antibacterial activity at 4 ug/ml after 16 to 20 hrs by CLSI-based microbroth dilution method (reference value: […] ug/ml).

The structures appear in SMILES notation. ≈ marks a conversion by molar mass, not a printed value.

Chain of Stromelysin-1 (P08254 whole entry): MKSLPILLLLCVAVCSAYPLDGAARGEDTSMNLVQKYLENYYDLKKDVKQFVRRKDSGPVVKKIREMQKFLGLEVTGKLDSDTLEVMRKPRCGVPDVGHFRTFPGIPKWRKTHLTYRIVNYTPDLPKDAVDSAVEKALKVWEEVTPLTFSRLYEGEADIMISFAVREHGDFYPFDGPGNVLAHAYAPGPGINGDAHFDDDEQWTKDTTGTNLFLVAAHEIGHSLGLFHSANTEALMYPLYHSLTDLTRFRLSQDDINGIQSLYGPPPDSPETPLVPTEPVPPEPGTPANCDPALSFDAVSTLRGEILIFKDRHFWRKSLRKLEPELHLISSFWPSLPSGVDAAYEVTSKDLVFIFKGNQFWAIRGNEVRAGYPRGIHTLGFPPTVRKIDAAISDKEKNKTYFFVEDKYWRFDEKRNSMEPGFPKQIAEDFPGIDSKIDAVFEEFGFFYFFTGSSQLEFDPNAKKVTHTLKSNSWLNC
Chain of Cytochrome P450 2D6 (P10635 whole entry): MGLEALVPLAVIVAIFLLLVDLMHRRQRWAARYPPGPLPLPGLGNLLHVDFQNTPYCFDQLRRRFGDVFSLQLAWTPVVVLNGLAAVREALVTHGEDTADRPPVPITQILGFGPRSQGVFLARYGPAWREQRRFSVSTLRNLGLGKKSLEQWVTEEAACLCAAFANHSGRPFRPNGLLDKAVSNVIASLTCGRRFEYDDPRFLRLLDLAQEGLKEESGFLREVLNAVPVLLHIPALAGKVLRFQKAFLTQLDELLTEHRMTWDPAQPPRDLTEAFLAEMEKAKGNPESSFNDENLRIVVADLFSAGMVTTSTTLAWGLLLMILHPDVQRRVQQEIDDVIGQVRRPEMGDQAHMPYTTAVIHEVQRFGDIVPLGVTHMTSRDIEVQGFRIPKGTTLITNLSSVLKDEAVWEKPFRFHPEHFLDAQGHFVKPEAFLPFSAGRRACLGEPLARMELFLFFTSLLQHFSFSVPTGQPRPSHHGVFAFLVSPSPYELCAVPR
Chain of Coagulation factor X (P00742 41-179 limits assumed): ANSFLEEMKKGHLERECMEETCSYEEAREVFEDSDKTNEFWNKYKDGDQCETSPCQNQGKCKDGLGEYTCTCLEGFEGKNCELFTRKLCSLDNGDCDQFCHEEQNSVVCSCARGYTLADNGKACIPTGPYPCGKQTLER
Chain of Coagulation factor X (P00742 235-488 limits assumed): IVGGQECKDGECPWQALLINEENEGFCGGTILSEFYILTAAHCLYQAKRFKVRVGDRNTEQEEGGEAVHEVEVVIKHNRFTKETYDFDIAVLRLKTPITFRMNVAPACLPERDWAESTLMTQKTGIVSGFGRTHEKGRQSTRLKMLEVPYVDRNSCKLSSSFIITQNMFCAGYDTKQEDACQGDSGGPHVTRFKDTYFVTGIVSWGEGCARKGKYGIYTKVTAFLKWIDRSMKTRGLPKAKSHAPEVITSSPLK
Chain of Neutrophil elastase (P08246 whole entry): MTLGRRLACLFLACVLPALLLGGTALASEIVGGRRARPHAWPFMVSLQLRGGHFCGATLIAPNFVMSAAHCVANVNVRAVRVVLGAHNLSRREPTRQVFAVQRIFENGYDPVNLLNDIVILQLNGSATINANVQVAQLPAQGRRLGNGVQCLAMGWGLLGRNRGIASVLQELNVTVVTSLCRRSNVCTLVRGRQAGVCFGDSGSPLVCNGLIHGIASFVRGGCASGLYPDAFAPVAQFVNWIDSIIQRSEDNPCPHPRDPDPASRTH

Take `NCCN[C@H]1CC[C@H](CC(=O)N[C@H]2Cc3cccc(C(=O)O)c3OB2O)CC1`: the “inhibition (INH)” value on Neutrophil elastase, at Stromelysin-1, against Chymotrypsin, against Cytochrome P450 2D6, at Coagulation factor X and on Trypsin was “Not Active” throughout. The Activity is 4.87 log10CFU with Escherichia coli [1], 4.51 log10CFU in the data set with Klebsiella pneumoniae [3] and “Non-Toxic” in data set [12]. Moreover, the MIC was greater than 128 µg/mL with Enterobacter cloacae [2]; greater than 128 µg/mL with Staphylococcus aureus; 2 µg/mL (≈ 5.14 µM) in the data set on Klebsiella pneumoniae [4]; 4 µg/mL (≈ 10.3 µM) in the data set with Klebsiella pneumoniae [5]; 2 µg/mL (≈ 5.14 µM) in the data set on Escherichia coli [6]; less than 0.125 µg/mL with Klebsiella pneumoniae [7]. Besides, the MIC in the data set on Klebsiella pneumoniae [8] was 2 µg/mL (≈ 5.14 µM); with Enterobacter cloacae [10] it was 0.5 µg/mL (≈ 1.28 µM); in the data set on Pseudomonas aeruginosa [11] it was 1 µg/mL (≈ 2.57 µM); against Klebsiella pneumoniae [13] it was greater than 128 µg/mL; in [14] it was 0.015 µg/mL (≈ 0.0385 µM); in the data set with Klebsiella pneumoniae [15], greater than 128 µg/mL. In addition, the MIC in the data set on Pseudomonas aeruginosa [17] is 1 µg/mL (≈ 2.57 µM); with Klebsiella pneumoniae [20], 0.015 µg/mL (≈ 0.0385 µM); in the data set on Pseudomonas aeruginosa [21], 1 µg/mL (≈ 2.57 µM); with Pseudomonas aeruginosa [22] it was 16 µg/mL (≈ 41.1 µM); in the data set with Klebsiella pneumoniae [25] it was greater than 128 µg/mL; in the data set with Escherichia coli [26], 0.5 µg/mL (≈ 1.28 µM). In addition, the IC50 (in general, the point on the concentration scale where inhibition reaches its midpoint) stood at 0.4 nM in data set [9], 30 nM in data set [19], 160 nM in data set [23] and 420 nM in data set [24]. The AUC(0-inf) (in general, the area under the concentration-time curve extrapolated to infinity) in data set [16] turned out to be 16200 ng·h/mL. The inhibition at 256 ug/ml in data set [18] is less than 20%.

In the case of `NC(=O)[C@@H]1CC[C@@H]2CN1C(=O)N2OS(=O)(=O)O` [AVIBACTAM], the MIC in the data set on Klebsiella pneumoniae [5] is greater than 16 µg/mL; in the data set with Escherichia coli [6], 16 µg/mL (≈ 60.3 µM); in the data set with Klebsiella pneumoniae [8], 1 µg/mL (≈ 3.77 µM); in the data set on Pseudomonas aeruginosa [11] it was 1 µg/mL (≈ 3.77 µM); in [14], 0.015 µg/mL (≈ 0.0566 µM); with Pseudomonas aeruginosa [17], 0.5 µg/mL (≈ 1.89 µM). Moreover, the values for the MIC with Klebsiella pneumoniae [20], in the data set on Pseudomonas aeruginosa [21] and in the data set on Pseudomonas aeruginosa [22] were 0.0079 µg/mL (≈ 0.0298 µM), 1 µg/mL (≈ 3.77 µM) and greater than 16 µg/mL, respectively. The same compound had an area under the curve AUC(0-inf) in data set [16] of 8080 ng·h/mL. In data set [23], half-maximal inhibition (IC50) was put at 40 nM.
